# Laboratory results taken from ChEMBL document CHEMBL4049428, “Exploring Derivatives of Quinazoline Alkaloid l-Vasicine as Cap Groups in the Design and Biological Mechanistic Evaluation of Novel Antitumor Histone Deacetylase Inhibitors” (J Med Chem, 2017).
# Active and inactive are the calls of the source. The rule behind the calls is not given here.
# What was measured:
# [1] = system: THP-1; experiment: Antimigratory activity in human THP1 cells at 10 uM after 48 hrs by wound healing assay; format: functional, cell-based
# In short: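 THP-1 cells seeded at high density, attached overnight; monolayer scratched with a pipette tip, debris removed by PBS washes, then test compound added after wounding. Incubated 48 h under standard culture conditions (37°C, 5% CO2); wound images taken at various intervals from time zero.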
# [2] = system: MOLT-4; experiment: Induction of mitochondrial membrane potential loss in human MOLT4 cells at 10 uM measured after 48 hrs by Rh123 dye-based flow cytometric analysis (reference value: 90.4%); format: functional
# In short: (§1)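 Cells seeded in 6-well plates 2-4 h, then 48 h with compound; Rh-123 1 µM added for the final half hour; cells centrifuged, washed twice in PBS, resuspended in PBS, and Ψm loss quantified by flow cytometry as percentage of cells.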
# [3] = system: MCF-10A; experiment: Cytotoxicity against human MCF10A cells assessed as growth inhibition after 48 hrs by MTT assay; format: ADME, cell-based
# [4] = target: Histone deacetylase 2 (Homo sapiens, UniProt Q92769); experiment: Inhibition of HDAC 2 in human HeLa nuclear extract using HDAC substrate-3 measured after 60 mins by fluorometric analysis
# [5] = system: HL-60; experiment: Induction of reactive oxygen species in human HL60 cells at 1 uM measured after 48 hrs by H2DCFDA dye-based flow cytometric analysis (reference value: 0.4%); format: functional
# [6] = target: Histone deacetylase 5 (Homo sapiens, UniProt Q9UQL6); experiment: Inhibition of HDAC 5 in human HeLa nuclear extract using fluorogenic HDAC class 2A substrate measured after 60 mins by fluorometric analysis
# [7] = system: MCF7; experiment: Cytotoxicity against human MCF7 cells assessed as growth inhibition at 10 uM after 48 hrs by MTT assay; format: functional; conditions: MCF7, 48 h, read-out: GI
# In short: (§2)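 MTT assay, 48 h exposure; adherent lines seeded 12 h and suspension lines 4 h before compound. Media: RPMI-1640/10% FCS (THP-1, HL-60, Colo-205, Caco-2, A549), DMEM/10% FCS (A549, MIAPaCa-2, MCF-7). MTT 4 h, formazan dissolved in DMSO, absorbance 570 nm. Mean ± S.D of three experiments in triplicate; SAHA 5 µM reference.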
# [8] = system: HL-60; experiment: Induction of mitochondrial membrane potential loss in human HL60 cells at 10 uM measured after 48 hrs by Rh123 dye-based flow cytometric analysis (reference value: 5.6%); format: functional; in short: as §1
# [9] = system: HL-60; experiment: Cytotoxicity against human HL60 cells assessed as growth inhibition at 10 uM after 48 hrs by MTT assay; format: functional; conditions: HL-60, 48 h, read-out: GI; in short: as §2
# [10] = system: Mus musculus; experiment: Toxicity in CDF1 mouse assessed as mortality at 50 mg/kg, ip administered for 9 consecutive days measured up to 18 days; format: organism-based; conditions: in vivo, 432 h
# In short: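 P388 leukemia cells were harvested from 6–7-day-old ascites grown in the peritoneum of female DBA/2 mice. Female CDF1 mice (18–23 g) received 5×10^5 cells i.p. on day 0. Next day they were randomized into groups of 7 and dosed i.p. daily for 9 consecutive days; controls got 0.2 ml normal saline. Mortality was followed to day 18, with median survival time and %T/C calculated.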
# [11] = system: MOLT-4; experiment: Cytotoxicity against human MOLT4 cells assessed as growth inhibition at 10 uM after 48 hrs by MTT assay; format: functional; conditions: MOLT-4, 48 h, read-out: GI
# [12] = system: MOLT-4; experiment: Induction of autophagy in human MOLT4 cells assessed as intracellular LC-3B distribution at 10 uM after 48 hrs by DAPI dye-based immunofluorescent microscopic analysis; format: functional, cell-based
# In short: (§3)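 After 48 h treatment (SAHA 1.0 µM control), cells put on poly-lysine coverslips, fixed 15 min in 4% paraformaldehyde, permeabilised with 0.1% Triton X-100, blocked in 10% BSA; anti-LC-3B 1:100 for 1 h, Alexa Fluor 488 secondary 1:500 for 1 h, DAPI 1 µg/ml counterstain; imaged with 60X oil objective.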
# [13] = system: HL-60; experiment: Induction of mitochondrial membrane potential loss in human HL60 cells assessed as intact mitochondrial membrane potential at 0.125 uM measured after 48 hrs by Rh123 dye-based flow cytometric analysis (reference value: 91.3%); format: functional; in short: as §1
# [14] = system: HL-60; experiment: Induction of DNA damage in human HL60 cells by comet assay; format: functional, cell-based
# In short: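 Alkaline comet assay on HL-60 cells in 0.5% low-melting agarose; lysis 2 h cold (2.5 M NaCl, 100 mM Na2EDTA, 10 mM Tris, pH 10, plus 1% Triton X-100); electrophoresis pH>13, 24 V, 300 mA, 40 min; neutralised pH 7.5, ethidium bromide stained; about 100 cells scored by image analysis, dim light.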
# [15] = system: MCF7; experiment: Cytotoxicity against human MCF7 cells assessed as growth inhibition after 48 hrs by MTT assay; format: functional, cell-based; conditions: MCF7, 48 h
# [16] = species on record: Homo sapiens; experiment: Inhibition of HDAC in human HL60 cells assessed as increase in acetylated H3K18 levels after 48 hrs by Western blot analysis; format: cell-based
# In short: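 Cells seeded 2-4 h, treated 48 h with graded compound concentrations (SAHA control); histones acid-extracted (HEPES pH 9 buffer, 0.2 N HCl, 1 h on ice), Bradford-normalised, resolved on 18% SDS gels, blotted to PVDF, probed for acetyl-H3K18 and acetyl-H4K5 with H3 and β-actin loading controls; ECL detection.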
# [17] = system: MOLT-4; experiment: Induction of autophagy in human MOLT4 cells assessed as acidic vacuole formation in cytoplasm at 10 uM after 48 hrs by acridine orange dye-based fluorescent microscopic analysis; format: functional, cell-based
# In short: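 Cells treated 48 h with a range of compound concentrations, SAHA 1.0 µM as positive control; acridine orange 1 µg/ml added 15 min before end at 37°C; cells washed in PBS and acidic vacuoles viewed by fluorescence microscopy.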
# [18] = system: MIA PaCa-2; experiment: Cytotoxicity against human MIAPaCa2 cells assessed as growth inhibition after 48 hrs by MTT assay; format: functional, cell-based; conditions: MIA PaCa-2, 48 h; in short: as §2
# [19] = system: HL-60; experiment: Induction of autophagy in human HL60 cells assessed as intracellular LC-3B distribution at 10 uM after 48 hrs by DAPI dye-based immunofluorescent microscopic analysis; format: functional, cell-based; in short: as §3
# [20] = system: COLO 205; experiment: Cytotoxicity against human COLO205 cells assessed as growth inhibition after 48 hrs by MTT assay; format: functional, cell-based; conditions: COLO 205, 48 h
# [21] = system: MOLT-4; experiment: Induction of reactive oxygen species in human MOLT4 cells at 10 uM measured after 48 hrs by H2DCFDA dye-based flow cytometric analysis (reference value: 1.1%); format: functional
# [22] = Inhibition of HDAC in human HeLa nuclear extract using Boc-Lys(Ac)-AMC as substrate measured after 30 mins by fluorometric analysis
# [23] = system: HL-60; experiment: Induction of mitochondrial membrane potential loss in human HL60 cells assessed as intact mitochondrial membrane potential at 5 uM measured after 48 hrs by Rh123 dye-based flow cytometric analysis (reference value: 91.3%); format: functional; in short: as §1
# [24] = target: Histone deacetylase 9 (Homo sapiens, UniProt Q9UKV0); experiment: Inhibition of HDAC 9 in human HeLa nuclear extract using fluorogenic HDAC class 2A substrate measured after 60 mins by fluorometric analysis
# [25] = system: Caco-2; experiment: Cytotoxicity against human Caco2 cells assessed as growth inhibition at 10 uM after 48 hrs by MTT assay; format: functional; conditions: Caco-2, 48 h, read-out: GI; in short: as §2
# [26] = system: A549; experiment: Cytotoxicity against human A549 cells assessed as growth inhibition after 48 hrs by MTT assay; format: functional, cell-based; conditions: A549, 48 h
# Chain of Histone deacetylase 2 (Q92769 whole entry): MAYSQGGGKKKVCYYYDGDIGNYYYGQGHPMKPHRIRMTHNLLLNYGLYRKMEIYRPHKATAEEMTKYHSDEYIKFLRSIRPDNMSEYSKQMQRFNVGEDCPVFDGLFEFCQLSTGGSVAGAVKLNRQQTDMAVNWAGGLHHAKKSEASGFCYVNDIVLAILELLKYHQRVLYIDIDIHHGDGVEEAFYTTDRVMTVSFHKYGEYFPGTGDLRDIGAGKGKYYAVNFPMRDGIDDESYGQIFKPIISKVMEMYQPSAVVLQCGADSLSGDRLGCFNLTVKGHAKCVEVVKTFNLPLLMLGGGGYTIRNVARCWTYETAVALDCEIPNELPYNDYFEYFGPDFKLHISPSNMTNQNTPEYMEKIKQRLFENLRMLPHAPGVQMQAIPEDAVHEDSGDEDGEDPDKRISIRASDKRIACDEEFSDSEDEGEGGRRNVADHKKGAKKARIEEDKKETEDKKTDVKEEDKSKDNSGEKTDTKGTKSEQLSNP
# Chain of Histone deacetylase 5 (Q9UQL6 whole entry): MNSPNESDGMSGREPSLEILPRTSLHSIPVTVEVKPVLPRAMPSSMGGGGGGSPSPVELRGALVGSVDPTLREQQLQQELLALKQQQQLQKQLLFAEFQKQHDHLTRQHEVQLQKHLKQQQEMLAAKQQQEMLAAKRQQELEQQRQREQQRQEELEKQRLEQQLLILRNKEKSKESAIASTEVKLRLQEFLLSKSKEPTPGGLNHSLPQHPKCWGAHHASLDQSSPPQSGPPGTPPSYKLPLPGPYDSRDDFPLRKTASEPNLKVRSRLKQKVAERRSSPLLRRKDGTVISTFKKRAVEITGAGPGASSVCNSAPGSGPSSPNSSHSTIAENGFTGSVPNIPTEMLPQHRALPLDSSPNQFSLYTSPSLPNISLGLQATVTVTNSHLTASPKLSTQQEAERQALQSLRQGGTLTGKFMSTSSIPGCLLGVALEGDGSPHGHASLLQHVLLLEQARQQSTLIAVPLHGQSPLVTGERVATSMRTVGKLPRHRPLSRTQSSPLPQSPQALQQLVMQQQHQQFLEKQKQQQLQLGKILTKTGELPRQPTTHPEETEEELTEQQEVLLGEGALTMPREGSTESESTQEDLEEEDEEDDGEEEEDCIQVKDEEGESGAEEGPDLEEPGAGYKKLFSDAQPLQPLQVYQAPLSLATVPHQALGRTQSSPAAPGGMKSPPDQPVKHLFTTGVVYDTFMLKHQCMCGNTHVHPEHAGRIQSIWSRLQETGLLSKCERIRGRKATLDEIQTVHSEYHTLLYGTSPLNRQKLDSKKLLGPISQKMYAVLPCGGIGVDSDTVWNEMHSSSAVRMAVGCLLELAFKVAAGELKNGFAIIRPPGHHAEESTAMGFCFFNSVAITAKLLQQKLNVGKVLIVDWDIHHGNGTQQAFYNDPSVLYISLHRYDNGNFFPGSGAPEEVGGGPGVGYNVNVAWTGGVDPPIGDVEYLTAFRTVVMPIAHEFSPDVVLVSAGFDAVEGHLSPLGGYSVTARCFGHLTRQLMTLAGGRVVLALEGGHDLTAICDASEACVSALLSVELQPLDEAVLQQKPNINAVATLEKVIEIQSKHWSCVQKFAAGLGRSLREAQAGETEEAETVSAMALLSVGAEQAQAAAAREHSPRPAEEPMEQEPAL
# Chain of Histone deacetylase 9 (Q9UKV0 whole entry): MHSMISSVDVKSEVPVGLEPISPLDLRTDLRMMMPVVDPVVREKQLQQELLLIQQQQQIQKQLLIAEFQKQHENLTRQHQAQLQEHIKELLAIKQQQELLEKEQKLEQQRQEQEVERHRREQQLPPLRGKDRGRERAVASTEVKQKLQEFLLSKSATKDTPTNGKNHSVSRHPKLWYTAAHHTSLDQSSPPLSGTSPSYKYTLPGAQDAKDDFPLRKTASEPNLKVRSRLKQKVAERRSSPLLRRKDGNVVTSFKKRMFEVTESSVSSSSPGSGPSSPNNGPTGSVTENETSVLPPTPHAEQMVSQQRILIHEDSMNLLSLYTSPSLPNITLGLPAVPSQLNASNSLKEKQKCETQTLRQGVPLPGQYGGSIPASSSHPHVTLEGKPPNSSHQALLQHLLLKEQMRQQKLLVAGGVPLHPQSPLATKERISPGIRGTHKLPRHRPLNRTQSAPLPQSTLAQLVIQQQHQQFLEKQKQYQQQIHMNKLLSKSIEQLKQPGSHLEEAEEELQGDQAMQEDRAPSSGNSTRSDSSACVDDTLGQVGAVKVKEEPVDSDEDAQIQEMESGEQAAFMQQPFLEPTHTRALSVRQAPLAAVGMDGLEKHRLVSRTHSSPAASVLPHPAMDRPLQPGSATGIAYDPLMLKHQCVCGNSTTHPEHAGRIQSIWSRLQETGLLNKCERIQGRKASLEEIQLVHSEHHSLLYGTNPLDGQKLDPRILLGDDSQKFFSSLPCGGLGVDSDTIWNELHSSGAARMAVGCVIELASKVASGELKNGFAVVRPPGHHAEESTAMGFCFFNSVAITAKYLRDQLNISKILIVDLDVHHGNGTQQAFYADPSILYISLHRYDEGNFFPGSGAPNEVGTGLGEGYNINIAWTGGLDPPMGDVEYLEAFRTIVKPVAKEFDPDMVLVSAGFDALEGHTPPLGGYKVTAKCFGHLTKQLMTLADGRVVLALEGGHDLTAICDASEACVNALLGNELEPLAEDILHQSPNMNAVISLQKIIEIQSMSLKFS
smiles,measurement,setting,value
O=C(CCCCCCC(=O)Nc1ccccc1CN1CC[C@H](O)C1)NO,Activity,[1],Active
same,Activity,[2],32.5%
same,IC50,[3],37000 nM
same,IC50,[4],268 nM
same,Activity,[5],0.6%
same,IC50,[6],5390 nM
same,inhibition of growth at 10 µM,[7],93%
same,Activity,[8],32%
same,inhibition of growth at 10 µM,[9],95%
same,Activity,[10],Non-Toxic
same,inhibition of growth at 10 µM,[11],91%
same,Activity,[12],Active
same,Activity,[13],89%
same,Activity,[14],Dose-dependent effect
same,IC50,[15],1500 nM
same,inhibition,[16],Dose-dependent effect
same,Activity,[17],Active
same,IC50,[18],1000 nM
same,Activity,[19],Active
same,IC50,[20],600 nM
same,Activity,[21],0.9%
same,IC50,[22],370 nM
same,Activity,[23],82.6%
same,IC50,[24],> 10000 nM
same,inhibition of growth at 10 µM,[25],58%
same,IC50,[26],7000 nM
